The text below walks through data of ChEMBL document CHEMBL4513216, “Probing the Open Global Health Chemical Diversity Library for Multistage-Active Starting Points for Next-Generation Antimalarials” (ACS Infect Dis, 2020).

The data set in a line: Toxicity liver stage against HepG2, at 10uM. The following applies: human, HepG2-A16-CD81EGFP cells; read-out: INHIBITION
Type of data set: cell-based. Further details: test concentration 10 uM, cell line HepG2-A16-CD81EGFP. A digest of the protocol:
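Uninfected HepG2-A16-CD81EGFP cells, 3 × 10^3 per well, 1536-well, plated on prespotted compound at 10 μM final, parasite-free screening media added to match infected plates; puromycin 10 μM positive, DMSO 0.5% negative; run in parallel with 48 h PbLuc assay at 37 °C, 5% CO2; viability by CellTiter-Glo luminescence, normalized to controls.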
For `O=c1c2ccccc2nc2n1C(CSc1ccc(F)cc1)CN2` (configuration not stated), the cytotoxicity at 10 µM stood at 11.2%.

For the compound `CN(C)c1nc(N)nc(CN2CCCC2c2ccsc2)n1` (configuration not stated), the cytotoxicity at 10 µM is -19.6%.

Consider `CNCc1cn(C[C@H]2CC3CCN2C[C@@H]3C(=O)Nc2ccccc2)nn1` (some centres not stated), for which the cytotoxicity at 10 µM is -0.288%. The value for `COCCNc1c(-c2ccc(C)cc2)c(=O)c1=O` was -5.15%; that for `CCC(CC)NC(=O)c1cccnc1N1CCCC1c1ccccn1` (configuration not stated) was 10.3%. Turning to `CC(=O)N1N=C(c2cccs2)OC1C(=O)NCCc1cccc(Cl)c1` (configuration not stated), the cytotoxicity at 10 µM was -1.66%.

In the case of `O=C1CN(C(=O)c2cccc(C(F)(F)F)c2)CC(O)CN1CC1CC1` (configuration not stated), the cytotoxicity at 10 µM is -4.65%. `CC(C)CNC(=O)c1cn(C)c(=O)c2ccccc12`: the cytotoxicity at 10 µM is 1.28%.

Consider `Cn1cccc1C(O)CNC(=O)c1cccc(Cl)c1` (configuration not stated), for which the cytotoxicity at 10 µM was -1.94%. As for `Cc1ccsc1C(O)CNC(=O)Cc1ccc(S(=O)(=O)C(C)C)cc1` (configuration not stated), the cytotoxicity at 10 µM is -1.21%. In the case of `Cc1ccc(F)cc1S(=O)(=O)Nc1cnc(N2CCCC2)nc1`, the cytotoxicity at 10 µM came out at 3.91%. As for `CCCC(=O)N1CCC2(CC1)CN(Cc1cccc(C)n1)C(=O)CO2`, the cytotoxicity at 10 µM is -5.05%.

Regarding `Cc1nc(CN2CCC3(CCN(Cc4cnn(C)c4)C3)C2=O)cs1` (configuration not stated), the cytotoxicity at 10 µM was 6.81%. For the compound `O=C1CC(c2ccc(O)cc2)c2sc(C(=O)O)c(-c3ccccc3)c2N1` (configuration not stated), the cytotoxicity at 10 µM was -0.472%. Consider `O=C(Nc1ccc(I)cc1C(=O)NCCN1CCOCC1)c1cccs1`, for which the cytotoxicity at 10 µM is -5.09%.

As for `O=C(c1ccoc1)N1CCC2(CC1)C(=O)Nc1ccccc12`, the cytotoxicity at 10 µM is -13.6%. Turning to `CNC(=O)[C@@]12CCCN(c3ncccn3)[C@@H]1CN(C(=O)NC(C)C)C2`, the cytotoxicity at 10 µM worked out at 0.614%. The value for `CCn1nc(C)c2nn(CC(=O)NC3CCSCC3)cc21` was -3.57%; that for `Cc1c(-c2cc(C(=O)N3CCc4ncc(Cl)cc4C3)on2)cnn1C` was -3.07%. The value for `C[S+]([O-])CCNC(=O)N1CCSC2(CCCCC2)C1` (configuration not stated) was -0.363%; that for `CC(C)(C)NC(=O)CNc1ccc(Br)cn1` was -2.81%.

On to `CCC(O)(CNCc1cc[nH]n1)c1ccc(Br)cc1` (configuration not stated), for which the cytotoxicity at 10 µM worked out at 2.69%. In the case of `CN1N=C(c2nc(Cc3cccc(Br)c3)no2)CCC1=O` it was -6.09%. In the case of `CC(C)Cc1noc(CN2CCC(C(=O)NCC3CCCO3)CC2)n1` (configuration not stated), the cytotoxicity at 10 µM was 3.13%. `Cc1cc(CNS(C)(=O)=O)ccc1N(C)C`: the cytotoxicity at 10 µM is -11.5%. In the case of `NC(=O)C1CCN(CCc2ccc(NCc3cccnc3)cc2)CC1` it was 8.02%; in that of `CC(C)c1cccc(CSc2nnc(Cn3cncn3)o2)n1`, 13%; in that of `COc1cccc(CCCn2cnnc2[S+](C)[O-])c1` (configuration not stated), -12.7%. The value for `COc1ccsc1C(=O)Nc1cc(Cl)c(=O)n(C)c1` was 2.05%; that for `CN(C)c1nccc(N(C)C2CCCCC2)n1` was -6.37%; that for `Cc1c(NCCOCC(F)(F)F)cccc1C(=O)N1CCCC1` was -0.595%. In the case of `Cc1[nH]ccc1C(=O)Nc1cccc(CN2CCC(CO)CC2)c1` it was -9.37%. Regarding `CC(C)c1nccc([C@H]2C[C@@H]3CCN(Cc4ccoc4)C[C@H]3O2)n1`, the cytotoxicity at 10 µM was -4.45%. In the case of `COCC(=O)N1CCC2(CC1)CC(CC(=O)NC1CC1)c1ccccc12` (configuration not stated), the cytotoxicity at 10 µM came out at 0.873%. The value for `O=C(NCCC1CCCCO1)c1cc(COc2ccccc2F)[nH]n1` (configuration not stated) was 6.57%; that for `O=C(Nc1ccc2occc2c1)N1CCCC(O)(CO)CC1` (configuration not stated) was -0.735%; that for `CN(Cc1ncnn1C1Cc2ccccc2C1)C1CCS(=O)(=O)C1` (configuration not stated) was -2.14%. The value for `Cc1nc(CC(C)C)cc(C(=O)N2C[C@@H](CN(C)C)[C@@H](CO)C2)n1` was 0.868%. In the case of `Cc1nc2c(c(NCC3Cc4ccccc4CN3C)n1)CCNCC2` (configuration not stated) it was -9.08%; in that of `CC(C)c1ccn(C2(C(=O)O)CCN(c3cc(C(N)=O)ccn3)CC2)n1`, 1.71%.

Take `CCN(CC)CCn1cnc(-c2ccccc2)c1-c1ncc[nH]1`: the cytotoxicity at 10 µM came out at 4.03%.

Regarding `CCc1nc(N2CCN(CCOC)CC2)c2cnn(C)c2n1`, the cytotoxicity at 10 µM was found to be 0.363%. The value for `COc1cc(C)ccc1S(=O)(=O)N1CC[C@](C)(O)[C@H](C)C1` was 7.52%.

Consider `Cc1cccc(OC2CN(C(=O)C3CC(=O)N(C(C)(C)C)C3)C2)c1` (configuration not stated), for which the cytotoxicity at 10 µM was 4.4%. In the case of `COc1cc(-n2cc(CCO)cn2)ccc1NC(C)=O` it was 9.81%.

On to `CCc1cc(NCCCOC2CCN(C)CC2)ncn1`, for which the cytotoxicity at 10 µM is -8.34%. Regarding `Cn1c(CN2CCCCC2)nnc1C1CCN(c2nccc(N)n2)CC1`, the cytotoxicity at 10 µM was -7.98%. The value for `Cc1ccccc1CC1(C(=O)O)CCCN(c2ncnc3[nH]ccc23)C1` (configuration not stated) was 3.63%; that for `COc1ccc(Oc2cccc(C#N)n2)cc1CN1CCCC1` was -1.86%; that for `O=S1(=O)C[C@@H]2[C@H](C1)N(Cc1cc(Cl)cc(Cl)c1)CCN2CC1CC1` was 27.6%.

Turning to `Cc1cc(Nc2nc(C)cs2)nc(C2CCCCN2CCO)n1` (configuration not stated), the cytotoxicity at 10 µM amounted to 1.8%. The value for `CC1CCCCN1Cc1ccc(-c2ccccc2C(=O)O)cc1` (configuration not stated) was 6.74%; that for `COCCN1CCC(NCc2c(F)cccc2F)C1` (configuration not stated) was -5.95%; that for `CCc1nc(CN2CCCN(C(=O)c3ccnc(C)n3)CC2)cs1` was -13.4%. `Cn1c(C2CC2)nc2c1CCN(Cc1nc(-c3ccsc3)no1)C2`: the cytotoxicity at 10 µM stood at 8.73%. In the case of `Cc1cc(NC(=O)NCC(O)COc2ccccc2)n(C)n1` (configuration not stated) it was -3.19%; in that of `Cc1nc(C2CCCN(C(=O)Cn3ccccc3=O)C2)sc1C` (configuration not stated), 1.5%; in that of `O=C(NCCNC(=O)c1scnc1Cl)c1cccs1`, -9.44%. `CCOCCN1CCN(Cc2cccc(C(=O)N(C)C)c2)CC1CC` (configuration not stated): the cytotoxicity at 10 µM was -5.83%. With `CCN1CCN(c2ccc(CNC(=O)c3cc(C)on3)cn2)CC1`, the cytotoxicity at 10 µM is -11%. Consider `CC(=O)NCCNC(=O)CN1CCOC(Cn2cc(C)cn2)C1` (configuration not stated), for which the cytotoxicity at 10 µM is -4.44%. In the case of `CCc1n[nH]c(C2CN(CCS(C)(=O)=O)CCO2)n1` (configuration not stated) it was -18%; in that of `c1ncn(CC2CN(CC3CCCCC3)CCO2)n1` (configuration not stated), -14.8%; in that of `Cn1nc(C(=O)N2CCCC(n3cncn3)C2)ccc1=O` (configuration not stated), -17.4%. On to `Cn1ccc(CN2CCC(Oc3ccccc3)CC2)cc1=O`, for which the cytotoxicity at 10 µM is -3.71%. For `Cc1noc(C(C)C)c1C(=O)NCc1cc(F)cc(F)c1`, the cytotoxicity at 10 µM was -5.54%. Turning to `COc1cccc(CCNCc2c(C)nn(C)c2N(C)C)c1`, the cytotoxicity at 10 µM is -1.6%. The value for `COc1ccc(-c2cnc(CN3CCn4c(C)nnc4C3)o2)cc1` was -13.5%. As to `Cc1nnc2n1CCN(CCS(=O)(=O)c1ccccc1)C2`, the cytotoxicity at 10 µM was -9.7%. In the case of `CCc1nnc(CN2CCCC(c3cc(C(F)(F)F)[nH]n3)C2)o1` (configuration not stated) it was 6.88%; in that of `CC(C)[C@H](N)c1nnc(SCC(=O)Nc2ccc(Br)cc2)o1`, -5.15%; in that of `CC(C)(C)c1cc(=O)[nH]c(C2(N)CCCCC2)n1`, 16.5%.
